Measured values reported in ChEMBL document CHEMBL3425495, “Perturbation of the c-Myc-Max protein-protein interaction via synthetic α-helix mimetics” (J Med Chem, 2015).
Active and inactive are the calls of the source. The rule behind the calls is not given here.

Experiments:
c-Myc/Max [1] = biological target: T1, c-Myc/Max (Homo sapiens, UniProt P01106+P61244); test: Disruption of human recombinant c-Myc-Max(S)/DNA (unknown origin) binding assessed as complex level at 100 uM by electrophoretic mobility shift assay relative to control; type: protein-complex assay
How it was run: (§1)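 Recombinant c-Myc 353–437 bHLH-ZIP with full-length Max(S), or Max(L) alone, from E. coli (His₆ removed by TEV), each 30 nM, with 30 nM HEX-labelled double-stranded oligonucleotide bearing a c-Myc site; buffer 1× PBS pH 7.3, 1 mM EDTA, 0.1% NP40, 5% glycerol, 1 mM DTT, 400 µg/mL BSA; complex level relative to DMSO control; three independent EMSAs.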

Daudi = test: Antiproliferative activity against c-Myc-overexpressing human Daudi cells after 3 days by MTT assay; type: functional, cell-based; conditions: 72 h
How it was run: (§2)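 Cells at >90% viability seeded at 2×10³ cells/well in fresh growth medium with 10-point serial dilutions of compound; 3-day incubation; viability by MTT, relative to untreated cells; each point in at least triplicate; IC50 from dose–response. HO15.19-wt-Myc are myc−/− rat fibroblasts with c-Myc restored by stable retroviral transduction.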

c-Myc/Max [2] = biological target: T1, c-Myc/Max; test: Disruption of human recombinant c-Myc-Max/DNA (unknown origin) binding assessed as complex level by electrophoretic mobility shift assay relative to control; type: protein-complex assay; how it was run: as §1
[3] = Antiproliferative activity against c-Myc-overexpressing human HL60 cells after 3 days by MTT assay; type: functional, cell-based; conditions: HL-60, 72 h; how it was run: as §2
[4] = Cell cycle arrest in human HL60 cells assessed as accumulation at G0/G1 phase at 20 uM after 24 hrs by propidium iodide staining-based flow cytometric analysis (reference value: 39%); type: functional; conditions: HL-60
[5] = Cell cycle arrest in human HL60 cells assessed as accumulation at S phase at 40 uM after 24 hrs by propidium iodide staining-based flow cytometric analysis (reference value: 49%); type: functional; conditions: HL-60
c-Myc/Max [6] = biological target: T1, c-Myc/Max; test: Induction of dissociation of […]-Max in human HL60 cells at 40 to 72 uM after 6 hrs by Co-immunoprecipitation (Co-IP) assay; type: cell-based; conditions: HL-60
How it was run: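 About 5×10⁶ HL60 cells exposed 6 h to compound or DMSO; lysed in IP buffer; 300 µg cleared lysate immunoprecipitated overnight at 4 °C with anti-Max (1:200) and protein G-Sepharose; 10% SDS-PAGE, immunoblot with anti-c-Myc 9E10 (1:1000); input lysate kept for comparison.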

[7] = Cell cycle arrest in human HL60 cells assessed as accumulation at S phase at 20 uM after 24 hrs by propidium iodide staining-based flow cytometric analysis (reference value: 49%); type: functional; conditions: HL-60
[8] = Cell cycle arrest in human HL60 cells assessed as accumulation at G0/G1 phase at 40 uM after 24 hrs by propidium iodide staining-based flow cytometric analysis (reference value: 39%); type: functional; conditions: HL-60
[9] = Cell cycle arrest in human HL60 cells assessed as accumulation at G2/M phase at 20 uM after 24 hrs by propidium iodide staining-based flow cytometric analysis (reference value: 11.2%); type: functional; conditions: HL-60
[10] = Cell cycle arrest in human HL60 cells assessed as accumulation at G2/M phase at 40 uM after 24 hrs by propidium iodide staining-based flow cytometric analysis (reference value: 11.2%); type: functional; conditions: HL-60

T1 sequence (P01106 whole entry): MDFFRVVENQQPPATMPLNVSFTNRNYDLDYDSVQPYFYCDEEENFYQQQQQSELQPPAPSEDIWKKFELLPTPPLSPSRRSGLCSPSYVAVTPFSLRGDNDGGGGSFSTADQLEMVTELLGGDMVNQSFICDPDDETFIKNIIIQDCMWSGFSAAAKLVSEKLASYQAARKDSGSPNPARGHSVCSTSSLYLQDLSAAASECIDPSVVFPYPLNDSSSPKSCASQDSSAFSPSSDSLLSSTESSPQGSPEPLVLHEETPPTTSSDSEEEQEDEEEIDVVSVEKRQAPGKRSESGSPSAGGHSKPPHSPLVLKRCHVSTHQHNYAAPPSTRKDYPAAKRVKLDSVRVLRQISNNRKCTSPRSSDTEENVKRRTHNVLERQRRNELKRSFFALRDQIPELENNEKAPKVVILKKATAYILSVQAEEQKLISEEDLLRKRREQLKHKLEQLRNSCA
T1 sequence (P61244 whole entry): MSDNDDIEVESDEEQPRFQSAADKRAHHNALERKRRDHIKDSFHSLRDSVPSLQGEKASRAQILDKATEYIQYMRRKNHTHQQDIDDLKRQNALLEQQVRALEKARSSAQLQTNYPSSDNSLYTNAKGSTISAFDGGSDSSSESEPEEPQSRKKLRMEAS

Row | Structure (SMILES) | Activity (c-Myc/Max [1]) [%] | also measured
1 | CC(C)COc1cccc(C(=O)Nc2ccc(C(=O)O)cc2OCC(C)C)c1 | 97 | –
2 | CC(C)COc1cc(C(=O)Nc2ccc(C(=O)O)cc2OCc2ccccc2)ccc1[N+](=O)[O-] | 104 | –
3 | COC(=O)c1ccc(NC(=O)c2ccc([N+](=O)[O-])c(OC3Cc4ccccc4C3)c2)c(OC2Cc3ccccc3C2)c1 | 100 | –
4 | CC(C)COc1cc(C(=O)Nc2ccc(C(=O)O)cc2OCC(C)C)ccc1NC(=O)C(=O)O | 99 | –
5 | COC(=O)c1ccc(NC(=O)c2ccc([N+](=O)[O-])c(OC(C)C)c2)c(OCc2ccccc2)c1 | 73 | –
6 | COC(=O)c1ccc(NC(=O)c2ccc([N+](=O)[O-])c(OC3Cc4ccccc4C3)c2)c(OCc2ccccc2)c1 | 78 | –
7 | CC(C)COc1cc(C(=O)Nc2ccc(C(=O)O)cc2OCC(C)C)ccc1N | 105 | –
8 | COC(=O)c1ccc(NC(=O)c2ccc([N+](=O)[O-])c(OCc3ccccc3)c2)c(OCC(C)C)c1 | 75 | –
9 | COC(=O)c1ccc(NC(=O)c2ccc([N+](=O)[O-])c(OC(C)C)c2)c(OCC(C)C)c1 | 70 | –
10 | CC(C)COc1cc(NC(=O)c2ccc([N+](=O)[O-])cc2OCC(C)C)ccc1C(=O)O | 96 | –
11 | COC(=O)c1ccc(NC(=O)c2ccc([N+](=O)[O-])c(OC3Cc4ccccc4C3)c2)c(OCC(C)C)c1 | 90 | –
12 | COc1cc(C(=O)O)ccc1NC(=O)c1ccc([N+](=O)[O-])c(OC)c1 | 94 | –
13 | CC(C)COc1cc(C(=O)Nc2ccc(C(=O)O)cc2OCC(C)C)ccc1NC(=O)COCC(=O)O | 89 | –
14 | COC(=O)c1ccc(NC(=O)c2ccc([N+](=O)[O-])c(OCc3ccccc3)c2)c(OC2Cc3ccccc3C2)c1 | 112 | –
15 | CC(C)COc1nc(C(=O)O)ccc1NC(=O)c1ccc([N+](=O)[O-])c(OCC(C)C)n1 | 0 | IC50 (Daudi): 11.1 µM; IC50 (c-Myc/Max [2]): 23.8 µM; IC50 [3]: 30.3 µM
16 | COC(=O)c1ccc(NC(=O)c2ccc([N+](=O)[O-])c(OCc3ccccc3)c2)c(OCc2ccccc2)c1 | 85 | –
17 | CC(C)COc1cc(C(=O)O)ccc1NC(=O)c1ccc([N+](=O)[O-])c(OCC(C)C)c1 | 0 | IC50 (Daudi): 22.9 µM; IC50 (c-Myc/Max [2]): 20.2 µM; IC50 [3]: 39.9 µM
18 | CC(C)COc1cc(C(=O)O)ccc1NC(=O)c1ccc([N+](=O)[O-])cc1OCC(C)C | 120 | –
19 | COC(=O)c1ccc(NC(=O)c2ccc([N+](=O)[O-])c(OCc3cccc4ccccc34)c2)c(OCc2ccccc2)c1 | 88 | –
20 | CC(C)COc1cc(C(=O)O)ccc1NC(=O)c1ccc([N+](=O)[O-])cc1 | 90 | –
21 | CC(C)COc1cc(C(=O)O)ccc1NC(=O)c1ccc(N)c(OC2Cc3ccccc3C2)c1 | 87 | –

Row | Structure (SMILES) | Activity (c-Myc/Max [1]) [%] | also measured
22 | CCOC(=O)C(=O)Nc1ccc(C(=O)Nc2ccc(C(=O)O)cc2OCC(C)C)cc1OCC(C)C | 0 | IC50 (Daudi): > 50 µM; IC50 (c-Myc/Max [2]): 5.6 µM; IC50 [3]: > 50 µM
23 | COC(=O)c1ccc(NC(=O)c2ccc([N+](=O)[O-])c(OCC(C)C)c2)c(OCC(C)C)c1 | 112 | –
24 | CC(C)COc1cc(C(=O)O)ccc1NC(=O)c1ccc([N+](=O)[O-])c(OCC(C)C)n1 | 0 | IC50 (Daudi): 11.2 µM; IC50 (c-Myc/Max [2]): 43.8 µM; IC50 [3]: 21.5 µM
25 | CC(C)COc1cc(C(=O)Nc2ccc(C(=O)O)cc2OCc2ccncc2)ccc1[N+](=O)[O-] | 87 | –
26 | CC(C)Oc1cc(C(=O)O)ccc1NC(=O)c1ccc([N+](=O)[O-])c(OC(C)C)c1 | 47 | –
27 | CC(C)COc1cc(C(=O)Nc2ccc(C(=O)O)cc2)ccc1[N+](=O)[O-] | 81 | –
28 | O=C(O)c1ccc(NC(=O)c2ccc([N+](=O)[O-])cc2)cc1 | 87 | –
29 | CC(C)COc1cc(C(=O)Nc2ccc(C(=O)O)cc2OCc2cccnc2)ccc1[N+](=O)[O-] | 75 | –
30 | CC(C)COc1cc(C(=O)NCC(=O)O)ccc1NC(=O)c1ccc([N+](=O)[O-])c(OCC(C)C)c1 | 107 | –
31 | COC(=O)c1ccc(NC(=O)c2ccc([N+](=O)[O-])c(OCc3cccc4ccccc34)c2)c(OCC(C)C)c1 | 109 | –
32 | COC(=O)c1ccc(NC(=O)c2ccc([N+](=O)[O-])c(OC(C)C)c2)c(OC2Cc3ccccc3C2)c1 | 109 | –
33 | CC(C)COc1cc(NC(=O)c2ccc([N+](=O)[O-])c(OCC(C)C)c2)ccc1C(=O)O | 80 | –
34 | CCc1ccc(/C=C2\SC(=S)NC2=O)cc1 | – | Activity [4]: 48%; Activity [5]: 35%; Activity (c-Myc/Max [6]): inactive; Activity [7]: 42%; Activity [8]: 59.3%; Activity [9]: 10%; Activity [10]: 5.6%
35 | CC(C)COc1nc(C(=O)Nc2ccc(C(=O)O)nc2OCC(C)C)ccc1N | 79 | –
36 | COC(=O)c1ccc(NC(=O)c2ccc([N+](=O)[O-])c(OCc3cccc4ccccc34)c2)c(OC2Cc3ccccc3C2)c1 | 117 | –
37 | CC(C)COc1cc(C(=O)O)ccc1NC(=O)c1ccc([N+](=O)[O-])c(OC2Cc3ccccc3C2)c1 | 65 | –
38 | CC(C)COc1cc(C(=O)O)ccc1NC(=O)c1ccc([N+](=O)[O-])c(OCc2ccccc2)c1 | – | IC50 (Daudi): 25.6 µM; IC50 (c-Myc/Max [2]): 43 µM
39 | CC(C)COc1cc(C(=O)N(CC(=O)O)CC(=O)O)ccc1NC(=O)c1ccc([N+](=O)[O-])c(OCC(C)C)c1 | 99 | –
40 | CC(C)COc1cc(C(=O)O)ccc1NC(=O)c1ccc([N+](=O)[O-])c(OCc2ccccn2)c1 | 100 | –
41 | CC(C)COc1cc(C(=O)Nc2ccc(C(=O)O)cc2OCc2ccccn2)ccc1[N+](=O)[O-] | 116 | –
